The assay has as its target Bos taurus Arp2/3 complex (Bos taurus, UniProt A7MB62+P61157). The experiment in a line: Pyrene actin polymerization assay. Type of assay: biochemical. Conditions: for inhibition of Arp2/3 complex (in words) / increase in IC50 relative to 1: actin polymerization assay; for increase in IC50 relative to 1: compared to 1. The essentials: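 Bovine Arp2/3 complex from calf thymus, activated by human N-WASp-VCA (residues 428-505, E. coli-expressed). Rabbit muscle actin, 30% pyrene-labelled at […], Mg/EGTA-exchanged. Polymerization started by adding Arp2/3 and VCA; final buffer 10 mM imidazole pH 7.0, 50 mM KCl, 1 mM EGTA, 1 mM MgCl2, 1 mM DTT. Read at ex 365/em 407 nm every 10 s for 45 min. Inhibitor tested up to 200 μM. IC50 from a fit of maximal rate (nM actin s⁻¹) versus concentration.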

“Also recorded” adds a separate entry of the source.

Take `Cc1[nH]c2ccccc2c1CCNC(=O)c1cccc(Cl)c1` [Compound 11, 3-chloro-N-(2-(2-methyl-1H-indol-3-yl)ethyl)benzamide]: the “inhibition of Arp2/3 complex (in words)” value is listed as “greatly reduced or no inhibition”.

One may read the IC50 as the concentration that gives 50% inhibition. Higher therefore signals a need for much substance. Take `COc1ccc(C(=O)NCCc2c(C)[nH]c3ccccc23)c(F)c1` [Compound 4, 2-fluoro-4-methoxy-N-(2-(2-methyl-1H-indol-3-yl)ethyl)benzamide]: half-maximal inhibition (IC50) was put at 19 ± 6 µM and the “increase in IC50 relative to 1” value is reported as “nearly double”. The “IC50 relative to 2” value (higher IC50 than 2) was “fivefold”.

In the case of `Cc1[nH]c2ccccc2c1CCNC(=O)c1ccccc1Cl` [Compound 10, 2-chloro-N-(2-(2-methyl-1H-indol-3-yl)ethyl)benzamide], the “inhibition of Arp2/3 complex (in words)” value is on record as “greatly reduced or no inhibition; also recorded: completely abolishes inhibition”.

For `Cc1[nH]c2ccccc2c1CCNC(=O)c1ccc(Cl)cc1F` [Compound 6, 4-chloro-2-fluoro-N-(2-(2-methyl-1H-indol-3-yl)ethyl)benzamide], the midpoint of inhibition, the IC50, lay at 32 ± 18 µM and the “increase in IC50 relative to 1” value was “approximately 3 fold”.

Regarding `Cc1[nH]c2ccccc2c1CCNC(=O)c1ccc(O)cc1F` [Compound 2, 2-fluoro-4-hydroxy-N-(2-(2-methyl-1H-indol-3-yl)ethyl)benzamide], the IC50 came to 4 ± 1 µM.

As to `Cc1[nH]c2ccccc2c1CCNC(=O)c1ccc(Cl)cc1` [Compound 7, 4-chloro-N-(2-(2-methyl-1H-indol-3-yl)ethyl)benzamide], half-maximal inhibition (IC50) required 181 ± 85 µM, the “inhibition of Arp2/3 complex (in words)” value was “greatly reduced or no inhibition” and the “increase in IC50 relative to 1” value is reported as 15-20 fold.

`Cc1[nH]c2ccc(Cl)cc2c1CCNC(=O)c1ccccc1F` [Compound 3, N-(2-(5-chloro-2-methyl-1H-indol-3-yl)ethyl)-2-fluorobenzamide]: the half-inhibitory concentration (IC50) came to 18 ± 5 µM and the “increase in IC50 relative to 1” value was “nearly double; also recorded: only slightly”.

Take `Cc1[nH]c2ccccc2c1CCNC(=O)c1cccc(Cl)c1F` [Compound 8, 3-chloro-2-fluoro-N-(2-(2-methyl-1H-indol-3-yl)ethyl)benzamide]: it took 238 ± 91 µM to reach half-maximal inhibition (IC50) and the “increase in IC50 relative to 1” value is recorded as 15-20 fold.

(Values after PMC3531959 (ChemMedChem, 2012).)
